In ChEMBL document CHEMBL4627381, “Licochalcone A Selectively Resensitizes ABCG2-Overexpressing Multidrug-Resistant Cancer Cells to Chemotherapeutic Drugs” (J Nat Prod, 2020):

What was measured:
NCI-H460 = test: Effect on topotecan-induced cytotoxicity against human H460 cells assessed as fold change in topotecan IC50 at 1 uM after 72 hrs by MTT assay relative to topotecan IC50; type: functional
Procedure, shortened: (§1)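 Parental S1 colon and H460 lung cancer cells were exposed for 72 h to a mitoxantrone or topotecan concentration series, with or without modulator at 0.5–3.0 μM, and read by MTT. Fold-reversal is IC50 without modulator divided by IC50 with modulator, taken from dose-response curves of three independent experiments.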

S1-M1-80 [1] = test: Potentiation of topotecan-induced apoptosis in human S1-M1-80 cells harboring ABCG2 (unknown origin) assessed as viable cells at 10 uM incubated for 48 hrs by annexin V/propidium iodide staining based flow cytometry (reference value: 90.6%); type: functional; conditions: S1-M1-80, 48 h, read-out: Activity
[2] = target: T1, Broad substrate specificity ATP-binding cassette transporter ABCG2 (Homo sapiens, UniProt Q9UNQ0); test: Modulation of ABCG2 (unknown origin) expressed in High Five insect cell vesicle membrane assessed as stimulation of ATPase activity after 20 mins by colorimetric assay
T1 sequence (Q9UNQ0 whole entry): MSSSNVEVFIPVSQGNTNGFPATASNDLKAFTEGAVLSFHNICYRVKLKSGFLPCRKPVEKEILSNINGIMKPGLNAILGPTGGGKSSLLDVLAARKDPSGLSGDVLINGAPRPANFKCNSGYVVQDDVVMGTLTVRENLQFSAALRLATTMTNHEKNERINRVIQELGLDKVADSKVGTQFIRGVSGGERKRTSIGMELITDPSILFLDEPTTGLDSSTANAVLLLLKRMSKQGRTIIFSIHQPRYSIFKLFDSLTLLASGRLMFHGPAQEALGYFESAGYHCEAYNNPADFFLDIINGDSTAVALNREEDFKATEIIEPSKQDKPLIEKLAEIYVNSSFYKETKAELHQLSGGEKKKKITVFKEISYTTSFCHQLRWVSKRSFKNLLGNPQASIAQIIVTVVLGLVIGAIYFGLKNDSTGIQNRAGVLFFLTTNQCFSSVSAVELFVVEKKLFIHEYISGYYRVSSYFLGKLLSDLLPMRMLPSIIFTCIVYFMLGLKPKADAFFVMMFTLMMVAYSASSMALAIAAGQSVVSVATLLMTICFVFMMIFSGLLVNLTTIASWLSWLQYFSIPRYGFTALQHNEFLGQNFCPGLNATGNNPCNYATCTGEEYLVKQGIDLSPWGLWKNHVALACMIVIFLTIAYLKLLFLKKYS
Procedure, shortened: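 Membrane vesicles from ABCG2-expressing High Five cells were incubated with LCA (0–390 μM) at 37 °C for 20 min in 50 mM MES-Tris pH 6.8 with ouabain, DTT, NaN3, EGTA and KCl, ±0.3 mM vanadate. Liberated Pi was read by molybdate/ascorbate colorimetry at 880 nm. Vi-sensitive activity = activity minus activity with vanadate; mean ± SD of three experiments.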

[3] = target: ATP-dependent translocase ABCB1 (Homo sapiens, UniProt P08183); test: Reversal of human ABCB1-mediated multidrug resistance in HEK293/MDR19 cells assessed as fold change in colchicine IC50 at 0.5 uM after 72 hrs by CCK8 relative to colchicine IC50; type: cell-based
Sequence of ATP-dependent translocase ABCB1 (P08183 whole entry): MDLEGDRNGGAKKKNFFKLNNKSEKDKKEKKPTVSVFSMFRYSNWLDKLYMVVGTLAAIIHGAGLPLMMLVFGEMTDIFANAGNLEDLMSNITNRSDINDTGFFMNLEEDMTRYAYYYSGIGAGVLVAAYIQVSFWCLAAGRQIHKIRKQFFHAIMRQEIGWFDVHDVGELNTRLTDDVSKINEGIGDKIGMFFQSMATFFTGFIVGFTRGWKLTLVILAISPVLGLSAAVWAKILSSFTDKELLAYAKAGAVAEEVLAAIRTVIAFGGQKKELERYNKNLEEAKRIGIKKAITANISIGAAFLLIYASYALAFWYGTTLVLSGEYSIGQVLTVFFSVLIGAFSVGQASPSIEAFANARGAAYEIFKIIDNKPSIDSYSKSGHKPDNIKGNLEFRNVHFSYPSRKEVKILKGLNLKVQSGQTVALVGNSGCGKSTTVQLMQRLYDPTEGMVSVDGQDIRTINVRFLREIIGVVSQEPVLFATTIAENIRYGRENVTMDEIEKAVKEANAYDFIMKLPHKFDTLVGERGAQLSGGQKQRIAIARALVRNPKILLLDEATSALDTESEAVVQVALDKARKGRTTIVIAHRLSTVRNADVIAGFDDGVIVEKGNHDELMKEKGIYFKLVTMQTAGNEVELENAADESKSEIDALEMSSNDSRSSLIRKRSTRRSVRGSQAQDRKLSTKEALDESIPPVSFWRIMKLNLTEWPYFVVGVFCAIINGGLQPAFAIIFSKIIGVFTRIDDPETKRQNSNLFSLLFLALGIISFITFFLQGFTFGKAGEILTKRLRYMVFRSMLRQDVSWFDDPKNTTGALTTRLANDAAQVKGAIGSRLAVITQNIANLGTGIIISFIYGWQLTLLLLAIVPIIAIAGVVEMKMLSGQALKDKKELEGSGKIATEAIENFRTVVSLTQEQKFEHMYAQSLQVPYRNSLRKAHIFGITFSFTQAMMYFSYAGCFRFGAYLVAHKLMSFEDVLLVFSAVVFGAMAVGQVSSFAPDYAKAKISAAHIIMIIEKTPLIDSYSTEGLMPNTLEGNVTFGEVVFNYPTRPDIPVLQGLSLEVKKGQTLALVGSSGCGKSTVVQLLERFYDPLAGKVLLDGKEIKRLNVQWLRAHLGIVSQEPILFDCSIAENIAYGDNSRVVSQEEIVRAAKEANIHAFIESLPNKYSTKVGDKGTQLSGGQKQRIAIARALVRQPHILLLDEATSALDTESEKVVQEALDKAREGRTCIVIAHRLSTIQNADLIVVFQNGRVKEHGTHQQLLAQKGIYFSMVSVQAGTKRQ
Procedure, shortened: (§2)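 Cells were seeded at 5000/well for 24 h, then given colchicine, etoposide, mitoxantrone or topotecan ± non-toxic modulator (0.5–3.0 μM) for 72 h, with DMSO up to 0.5%. IC50 came from fitted curves (mean ± SD, three experiments). Fold-reversal = IC50 without modulator ÷ IC50 with modulator.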

S1 [4] = test: Effect on mitoxantrone-induced cytotoxicity against human S1 cells assessed as fold change in mitoxantrone IC50 at 1 uM after 72 hrs by MTT assay relative to mitoxantrone IC50; type: functional; procedure, shortened: as §1
HEK293 [5] = test: Effect on Colchicine-induced cytotoxicity against HEK293 cells assessed as fold change in colchicine IC50 at 1 uM after 72 hrs by CCK8 assay relative to colchicine IC50; type: cell-based; conditions: human, hek293, 72 h
Procedure, shortened: (§3)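 Reversal assay in parental pcDNA-HEK293 and transfected HEK293 lines (ABCB1 for colchicine, ABCC1 for etoposide, ABCG2 for mitoxantrone/topotecan). Substrate drug series was given with or without nontoxic modulator (0.5, 1.0, 2.0 or 3.0 μM) for 72 h, with a CCK-8 read-out. Fold-reversal is substrate IC50 without modulator divided by IC50 with modulator. Three independent experiments.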

[6] = target: T1, Broad substrate specificity ATP-binding cassette transporter ABCG2; test: Reversal of human ABCG2-mediated multidrug resistance in HEK293/R482 cells assessed as potentiation of topotecan-induced cytotoxicity after 72 hrs by CCK8 assay; type: cell-based; procedure, shortened: as §2
S1-M1-80 [7] = test: Potentiation of topotecan-induced apoptosis in human S1-M1-80 cells harboring ABCG2 (unknown origin) assessed as late apoptotic cells at 10 uM incubated for 48 hrs by annexin V/propidium iodide staining based flow cytometry (reference value: 6%); type: functional
HEK293 [8] = test: Effect on Colchicine-induced cytotoxicity against HEK293 cells assessed as fold change in colchicine IC50 at 2 uM after 72 hrs by CCK8 assay relative to colchicine IC50; type: cell-based; conditions: human, hek293, 72 h; procedure, shortened: as §3
S1-M1-80 [9] = test: Induction of apoptosis in human S1-M1-80 cells harboring ABCG2 (unknown origin) assessed as late apoptotic cells at 10 uM incubated for 48 hrs by annexin V/propidium iodide staining based flow cytometry (reference value: 2.9%); type: functional
S1-M1-80 [10] = test: Cytotoxicity against human S1-M1-80 cells harboring ABCG2 (unknown origin) after 72 hrs by MTT assay; type: functional, cell-based; conditions: S1-M1-80, 72 h
Procedure, shortened: (§4)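 Cells seeded at 5000/well, allowed 24 h, then exposed to a concentration series for 72 h at 37 °C in DMSO vehicle (up to 0.5% v/v). HEK293 lines were read with CCK-8 and cancer lines with MTT. IC50 was taken from fitted dose-response curves over at least three independent experiments. Lines were kept drug-free for 7 days before assay.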

S1 [11] = test: Effect on topotecan-induced cytotoxicity against human S1 cells assessed as fold change in topotecan IC50 at 1 uM after 72 hrs by MTT assay relative to topotecan IC50; type: functional; procedure, shortened: as §1
S1 [12] = test: Cytotoxicity against human S1 cells after 72 hrs by MTT assay; type: functional, cell-based; conditions: S1, 72 h; procedure, shortened: as §4
[13] = target: T1, Broad substrate specificity ATP-binding cassette transporter ABCG2; test: Reversal of ABCG2 (unknown origin)-mediated multidrug resistance in human H460-MX20 cells assessed as fold change in topotecan IC50 at 2 uM after 72 hrs by MTT assay relative to topotecan IC50; type: cell-based
Procedure, shortened: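 Cells held drug-free 7 days, seeded at 5000 per well for 24 h, then exposed 72 h to mitoxantrone or topotecan dilutions with DMSO (≤0.5%), LCA 0.5–3.0 μM, or Ko143 1.0 μM. Viability was read by MTT. IC50 came from fitted dose-response curves of three independent experiments. Fold-reversal = IC50 without modulator divided by IC50 with modulator.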

[14] = target: T1, Broad substrate specificity ATP-binding cassette transporter ABCG2; test: Modulation of human ABCG2 expressed in HEK293/R482 cells assessed as increase in intracellular pheophorbide A accumulation at 20 uM incubated for 1 hr by FACScan flow cytometry; type: cell-based
Procedure, shortened: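 Cells held drug-free 7 days. 3 × 10^5 cells were suspended in IMDM with 5% FCS and loaded with pheophorbide A (ex 395/em 670 nm) for 1 h, with or without LCA (20 μM for single-concentration accumulation) or Ko143 3 μM as reference. Read immediately by flow cytometry. Efflux inhibition was run over a concentration range; mean ± SD of three experiments.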

**Q.** With `C=CC(C)(C)c1cc(/C=C/C(=O)c2ccc(O)cc2)c(OC)cc1O` [LICOAGROCHACONE A] as the compound, how does the “fold change (FC)” value (NCI-H460) read?
**A.** 1.7

**Q.** What about the viability at 10 µM (S1-M1-80 [1]) of the same compound?
**A.** 67.8%

**Q.** And the EC50 [2]?
**A.** 14 µM

**Q.** What about the Activity ([2]; human, 20 min) of the same compound?
**A.** Dose-dependent effect

**Q.** What about the “fold change (FC)” value [3] of the same compound?
**A.** 1

**Q.** What about the “fold change (FC)” value (S1 [4]) of the same compound?
**A.** 1.1

**Q.** What about the “fold change (FC)” value (HEK293 [5]) of the same compound?
**A.** 1.1

**Q.** What about the Activity [6] of the same compound?
**A.** Dose-dependent effect

**Q.** And the Activity (S1-M1-80 [7])?
**A.** 22.5%

**Q.** And the “fold change (FC)” value (HEK293 [8])?
**A.** 0.9

**Q.** And the Activity (S1-M1-80 [9])?
**A.** 2.9%

**Q.** What about the IC50 (S1-M1-80 [10]) of the same compound?
**A.** 10 to 50 µM

**Q.** What about the “fold change (FC)” value (S1 [11]) of the same compound?
**A.** 0.8

**Q.** What about the IC50 (S1 [12]) of the same compound?
**A.** 10 to 50 µM

**Q.** What about the “fold change (FC)” value [13] of the same compound?
**A.** 8.9

**Q.** And the Activity [14]?
**A.** Active
